Consider 1 compound from ChEMBL document CHEMBL1212800, “Influence of alpha-1 glycoprotein acid concentrations and variants on atazanavir pharmacokinetics in HIV-infected patients included in the ANRS 107 trial” (Antimicrob Agents Chemother, 2010).

SMILES strings stand for the structures.

For one data set, the target named is Albumin (Homo sapiens, UniProt P02768). The data set is described as follows: Binding affinity to human serum albumin. As to conditions: isolated protein. In kind it is ADME. In outline:
(§1)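 In vitro binding: alpha-1 glycoprotein acid or serum albumin solutions in pH 7.4 phosphate-buffered saline with added atazanavir. Bound and unbound drug separated by ultrafiltration of 500-µl samples (30,000 Da cutoff membrane), 2 h at 30°C. Ultrafiltrate drug measured by HPLC-UV at 220 nm (C18 column, liquid-liquid extraction, internal standard). Unbound fraction taken as unbound/total concentration. Binding profiled as bound versus unbound concentration.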

Data set [1] can be described thus: Binding affinity to human alpha-1-glycoprotein acid. In kind it is ADME. In outline: as §1
Data set [2] in a line: Apparent oral clearance in human by one-compartment model. In kind it is ADME, organism-based. Conditions: in vivo. In outline: (§2)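 HIV-infected patients (ANRS 107) on atazanavir plus ritonavir plus tenofovir plus optimized background. Week-6 predose plasma trough samples; 10-patient substudy also sampled at 1, 2, 3, 5, 8 and 24 h postdose. Plasma held at −20°C, assayed by LC-MS/MS (LOQ 1 ng/ml). Population analysis used a one-compartment model with first-order absorption and elimination, exponential interindividual variability and proportional residual error.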

A short description of data set [3]: Apparent oral clearance in human by covariate model. As to conditions: in vivo. In kind it is ADME, organism-based. A digest of the protocol: as §2
Data set [4] can be described thus: Apparent volume of distribution with respect to the bioavailability in human by one-comparment model. In kind it is ADME, organism-based. Conditions: in vivo, read-out: Vc/F. In outline:
as §2

Data set [5] in a line: Apparent volume of distribution with respect to the bioavailability in human by covariate model. In kind it is ADME, organism-based. Conditions: in vivo, read-out: Vc/F. A digest of the protocol: as §2
For data set [6], the species on record is Homo sapiens. Put plainly: Absorption rate constant in human by one-compartment model. In kind it is ADME, organism-based. Conditions: in vivo. In outline:
as §2

The species entered for data set [7] is Homo sapiens. Put plainly: Absorption rate constant in human by covariate model. Conditions: in vivo. In kind it is ADME, organism-based. In outline:
as §2

Data set [8] is described as follows: Half life in patient with elevated alpha-1- glycoprotein acid level by covariate model. It is filed as ADME, organism-based. Conditions: human, in vivo. A digest of the protocol: as §2
Data set [9] in a line: Half life in patient with elevated alpha-1- glycoprotein acid level by one-compartment model. In kind it is ADME, organism-based. As to conditions: human, in vivo. A digest of the protocol: as §2
Data set [10] can be described thus: AUC in patient with elevated alpha-1- glycoprotein acid level by covariate model. It is filed as ADME, organism-based. Conditions: human, in vivo. In outline: as §2
Data set [11] can be described thus: AUC in patient with elevated alpha-1- glycoprotein acid level by one-compartment model. As to conditions: human, in vivo. It is filed as ADME, organism-based. A digest of the protocol:
as §2

A short description of data set [12]: Half life in patient with => 40 IU/liter ALAT level by covariate model. In kind it is ADME, organism-based. As to conditions: human, in vivo. A digest of the protocol:
as §2

A short description of data set [13]: Half life in patient with => 40 IU/liter ALAT level by one-compartment model. In kind it is ADME, organism-based. As to conditions: human, in vivo. A digest of the protocol:
as §2

Data set [14] is described as follows: AUC in patient with => 40 IU/liter ALAT level by covariate model. Conditions: human, in vivo. It is filed as ADME, organism-based. In outline: as §2
The nature of data set [15]: AUC in patient with => 40 IU/liter ALAT level by one-compartment model. In kind it is ADME, organism-based. As to conditions: human, in vivo. In outline:
as §2

Albumin, sequence (P02768 whole entry): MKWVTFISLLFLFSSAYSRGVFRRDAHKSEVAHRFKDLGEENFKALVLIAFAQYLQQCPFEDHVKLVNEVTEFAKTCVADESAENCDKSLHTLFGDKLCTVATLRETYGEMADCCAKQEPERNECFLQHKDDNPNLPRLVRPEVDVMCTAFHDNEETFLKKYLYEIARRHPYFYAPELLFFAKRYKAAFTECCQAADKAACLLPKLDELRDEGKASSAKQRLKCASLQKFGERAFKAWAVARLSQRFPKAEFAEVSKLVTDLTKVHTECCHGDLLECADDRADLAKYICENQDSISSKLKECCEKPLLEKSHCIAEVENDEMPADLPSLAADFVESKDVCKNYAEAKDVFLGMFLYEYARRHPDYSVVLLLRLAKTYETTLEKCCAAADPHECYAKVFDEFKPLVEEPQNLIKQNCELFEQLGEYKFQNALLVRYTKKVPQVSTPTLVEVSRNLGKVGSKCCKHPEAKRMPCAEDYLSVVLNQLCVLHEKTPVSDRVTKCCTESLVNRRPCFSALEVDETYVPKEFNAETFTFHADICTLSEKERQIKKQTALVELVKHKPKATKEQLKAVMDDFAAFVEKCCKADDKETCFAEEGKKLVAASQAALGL

Turning to `COC(=O)N[C@H](C(=O)N[C@@H](Cc1ccccc1)[C@@H](O)CN(Cc1ccc(-c2ccccn2)cc1)NC(=O)[C@@H](NC(=O)OC)C(C)(C)C)C(C)(C)C` [ATAZANAVIR], the Activity on Albumin turned out to be 21.3%; in [1], 31.1%. The CL/F (as a rule, the apparent clearance, not corrected for the fraction that reaches the circulation) in data set [2] is 130 mL/min; in [3], 222 mL/min. Moreover, the values for the Vd/F in data set [4] and in data set [5] were 78.2 L and 79.7 L, respectively. In addition, the ka in the data set listed under Homo sapiens [6] was found to be 0.75 h⁻¹; in the data set filed under Homo sapiens [7], 0.73 h⁻¹. Also, the half-life (as a rule, how long it takes for the measured level to halve) was 9 h in [8], 9 h in [9], 7.8 h in data set [12] and 7.8 h in [13]. In addition, the AUC (commonly concentration integrated over time) in [10] came out at 49600 ng·h/mL; in [11], 49600 ng·h/mL; in data set [14], 47400 ng·h/mL; in [15], 47400 ng·h/mL.
